ChEMBL document CHEMBL1833940, “Discovery of 3-(2,6-dichloro-3,5-dimethoxy-phenyl)-1-{6-[4-(4-ethyl-piperazin-1-yl)-phenylamino]-pyrimidin-4-yl}-1-methyl-urea (NVP-BGJ398), a potent and selective inhibitor of the fibroblast growth factor receptor family of receptor tyrosine kinase” (J Med Chem, 2011)

Assays:
[1] = target: Glycogen synthase kinase-3 beta (Homo sapiens, UniProt P49841); assay: Inhibition of recombinant GSK3-beta
How it was run: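 Purified recombinant kinases under optimized conditions with peptide substrates. ATP was set at each kinase's Km. Phosphorylation was read by microfluidic mobility-shift separation of substrate and product; IC50 determined.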

Insulin receptor = Insulin receptor (Homo sapiens, UniProt P06213); assay: Inhibition of recombinant INSR
How it was run: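 Purified recombinant kinases under optimized conditions, with peptide substrates and ATP at each kinase's Km. Phosphorylation was read out by microfluidic mobility shift, and IC50 values were obtained.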

[2] = Cmax in plasma of RT112/luc1 cells implanted athymic nude mouse at 5 mg/kg, iv by LC/MS/MS analysis; assay type: ADME, organism-based; design: dose 5 mg/kg, route intravenous
How it was run: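 Female athymic nude mice carried subcutaneous RT112/luc1 tumors (5×10^6 cells, 50% Matrigel; about 300–400 mm3). Dosing was either 5 mg/kg iv by tail vein in NMP/PEG200 (1:9) or 20 mg/kg oral suspension in PEG300/D5W (2:1). Groups of mice (n = 4) were sacrificed at 0.083–24 h. Plasma and tumor levels were measured by LC-MS/MS (LOQ 5 ng/mL, 10 ng/g).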

Chain of Glycogen synthase kinase-3 beta (P49841 whole entry): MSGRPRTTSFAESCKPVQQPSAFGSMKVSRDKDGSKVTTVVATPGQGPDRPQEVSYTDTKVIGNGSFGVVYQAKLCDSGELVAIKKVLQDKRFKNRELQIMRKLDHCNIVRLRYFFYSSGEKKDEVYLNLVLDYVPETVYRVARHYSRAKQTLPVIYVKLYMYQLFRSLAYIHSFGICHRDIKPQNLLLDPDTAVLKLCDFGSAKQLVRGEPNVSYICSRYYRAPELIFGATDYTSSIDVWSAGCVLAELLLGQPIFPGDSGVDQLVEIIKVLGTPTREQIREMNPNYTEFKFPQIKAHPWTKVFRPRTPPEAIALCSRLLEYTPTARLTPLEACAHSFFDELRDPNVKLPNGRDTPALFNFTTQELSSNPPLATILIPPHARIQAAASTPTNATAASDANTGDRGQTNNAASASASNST
Chain of Insulin receptor (P06213 28-758 limits assumed): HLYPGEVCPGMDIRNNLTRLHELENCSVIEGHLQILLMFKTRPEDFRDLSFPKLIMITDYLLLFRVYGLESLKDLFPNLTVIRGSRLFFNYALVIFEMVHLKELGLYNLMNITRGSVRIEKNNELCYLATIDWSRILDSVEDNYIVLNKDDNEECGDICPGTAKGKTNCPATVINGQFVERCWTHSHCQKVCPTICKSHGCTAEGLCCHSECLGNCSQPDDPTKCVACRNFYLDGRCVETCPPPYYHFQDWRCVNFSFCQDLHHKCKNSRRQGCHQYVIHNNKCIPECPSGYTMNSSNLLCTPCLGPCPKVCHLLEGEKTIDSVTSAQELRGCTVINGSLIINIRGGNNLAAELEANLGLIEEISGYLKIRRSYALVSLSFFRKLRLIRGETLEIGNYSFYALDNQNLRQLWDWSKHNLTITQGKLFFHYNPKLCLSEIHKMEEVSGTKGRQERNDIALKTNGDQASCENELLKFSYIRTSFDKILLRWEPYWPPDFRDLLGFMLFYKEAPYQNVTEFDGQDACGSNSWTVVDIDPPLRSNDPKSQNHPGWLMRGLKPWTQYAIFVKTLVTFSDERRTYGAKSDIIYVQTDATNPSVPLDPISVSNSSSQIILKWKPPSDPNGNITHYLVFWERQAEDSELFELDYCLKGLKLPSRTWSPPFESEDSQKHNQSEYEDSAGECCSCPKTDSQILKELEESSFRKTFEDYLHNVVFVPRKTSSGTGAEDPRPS
Chain of Insulin receptor (P06213 763-1382 limits assumed): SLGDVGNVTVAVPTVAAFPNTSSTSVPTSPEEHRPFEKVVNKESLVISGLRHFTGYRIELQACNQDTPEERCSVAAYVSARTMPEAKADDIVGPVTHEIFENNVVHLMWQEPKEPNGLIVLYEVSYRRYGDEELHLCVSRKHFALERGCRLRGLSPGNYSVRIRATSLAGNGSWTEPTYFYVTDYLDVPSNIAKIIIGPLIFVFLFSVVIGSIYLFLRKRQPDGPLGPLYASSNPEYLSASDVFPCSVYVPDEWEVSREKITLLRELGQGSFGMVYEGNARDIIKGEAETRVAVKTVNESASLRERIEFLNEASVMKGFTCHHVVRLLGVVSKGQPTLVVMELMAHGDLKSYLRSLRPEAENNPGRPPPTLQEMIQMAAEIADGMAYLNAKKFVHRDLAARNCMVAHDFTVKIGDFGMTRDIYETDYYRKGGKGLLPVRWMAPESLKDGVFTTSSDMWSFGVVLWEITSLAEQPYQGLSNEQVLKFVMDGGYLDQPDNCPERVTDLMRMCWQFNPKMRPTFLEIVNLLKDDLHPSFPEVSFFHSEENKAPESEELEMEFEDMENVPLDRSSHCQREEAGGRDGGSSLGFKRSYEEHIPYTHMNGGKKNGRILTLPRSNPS

`CCN1CCN(c2ccc(Nc3cc(N(C)C(=O)Nc4c(Cl)c(OC)cc(OC)c4Cl)ncn3)cc2)CC1.O=P(O)(O)O` [INFIGRATINIB PHOSPHATE] showed an IC50 [1] greater than 10 µM, an IC50 (Insulin receptor) greater than 10 µM and a Cmax [2] of 860 nM.
